Experimental data published in ChEMBL document CHEMBL3870311, “Synthesis and biological evaluation of C1-O-substituted-3-(3-butylamino-2-hydroxy-propoxy)-xanthen-9-one as topoisomerase IIα catalytic inhibitors” (Eur J Med Chem, 2016).
Active and inactive are the calls of the source. No cut-off for these calls is given here.

Tests used:
[1] = Cytotoxicity against human HeLa cells assessed as reduction in cell growth after 72 hrs by CCK8 assay; assay type: functional, cell-based
Outline: (§1)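 Cells (2~4 x 10^4 per well) seeded overnight in media with 10% FBS, 37 °C, 5% CO₂, then exposed to graded compound concentrations for 72 h. CCK-8 solution added for a further 4 h; absorbance read at 450 nm. IC₅₀ from four-parameter logistic fit; adriamycin, etoposide and camptothecin as positive controls.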

[2] = biological target: T1, DNA topoisomerase 2-alpha (Homo sapiens, UniProt P11388); assay: Poisoning activity at human topoisomerase-2 alpha assessed as stabilization of enzyme-pBR322 DNA cleavage complex by measuring linear DNA formation at 100 uM after 30 mins by agarose gel electrophoresis; conditions: 0.5 h
T1 sequence (P11388 whole entry): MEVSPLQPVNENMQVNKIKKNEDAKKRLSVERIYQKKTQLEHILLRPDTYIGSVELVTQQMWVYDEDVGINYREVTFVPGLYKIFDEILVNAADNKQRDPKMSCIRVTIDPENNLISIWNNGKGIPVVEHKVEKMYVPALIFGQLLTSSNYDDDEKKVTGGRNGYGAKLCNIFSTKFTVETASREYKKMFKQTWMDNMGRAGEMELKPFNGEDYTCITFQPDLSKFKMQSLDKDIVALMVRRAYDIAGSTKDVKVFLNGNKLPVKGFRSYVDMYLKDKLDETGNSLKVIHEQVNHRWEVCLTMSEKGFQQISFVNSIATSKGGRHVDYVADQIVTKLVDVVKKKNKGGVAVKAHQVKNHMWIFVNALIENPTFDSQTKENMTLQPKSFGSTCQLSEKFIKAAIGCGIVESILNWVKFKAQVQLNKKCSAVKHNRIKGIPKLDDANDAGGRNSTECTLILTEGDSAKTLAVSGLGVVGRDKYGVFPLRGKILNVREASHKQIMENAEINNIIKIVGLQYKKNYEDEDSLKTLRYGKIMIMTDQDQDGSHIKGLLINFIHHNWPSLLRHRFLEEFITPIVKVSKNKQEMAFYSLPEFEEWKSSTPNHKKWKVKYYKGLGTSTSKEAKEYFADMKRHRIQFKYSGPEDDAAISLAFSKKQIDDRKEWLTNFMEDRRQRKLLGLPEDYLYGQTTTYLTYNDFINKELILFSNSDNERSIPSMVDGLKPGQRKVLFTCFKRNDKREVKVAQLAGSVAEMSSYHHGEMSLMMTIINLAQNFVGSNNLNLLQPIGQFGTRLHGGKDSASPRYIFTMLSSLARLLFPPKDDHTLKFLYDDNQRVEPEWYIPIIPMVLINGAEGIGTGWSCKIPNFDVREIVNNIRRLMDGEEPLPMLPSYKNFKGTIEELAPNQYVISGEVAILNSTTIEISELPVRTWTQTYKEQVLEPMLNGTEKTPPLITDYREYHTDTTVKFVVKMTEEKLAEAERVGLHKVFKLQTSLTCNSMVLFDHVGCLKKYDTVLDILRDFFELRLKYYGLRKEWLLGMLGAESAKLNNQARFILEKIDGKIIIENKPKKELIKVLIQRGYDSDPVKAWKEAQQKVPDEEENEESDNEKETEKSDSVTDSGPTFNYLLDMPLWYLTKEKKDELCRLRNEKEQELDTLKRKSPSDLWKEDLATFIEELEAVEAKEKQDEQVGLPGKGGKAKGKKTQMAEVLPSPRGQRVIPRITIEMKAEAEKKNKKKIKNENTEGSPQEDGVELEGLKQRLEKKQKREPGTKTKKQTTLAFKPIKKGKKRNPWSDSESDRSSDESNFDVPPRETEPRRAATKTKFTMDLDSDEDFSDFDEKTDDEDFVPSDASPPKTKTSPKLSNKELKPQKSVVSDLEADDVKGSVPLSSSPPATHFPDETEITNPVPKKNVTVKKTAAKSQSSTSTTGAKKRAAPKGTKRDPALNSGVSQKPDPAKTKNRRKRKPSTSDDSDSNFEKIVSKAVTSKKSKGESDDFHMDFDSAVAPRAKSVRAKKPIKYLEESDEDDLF

[3] = biological target: T1, DNA topoisomerase 2-alpha; assay: Inhibition of human topoisomerase-2 alpha at 20 uM using supercoiled pBR322 DNA as substrate after 30 mins by agarose gel electrophoresis relative to control
[4] = Cytotoxicity against human NCI-N87 cells assessed as reduction in cell growth after 72 hrs by CCK8 assay; assay type: functional, cell-based; conditions: NCI-N87, 72 h; outline: as §1
[5] = Cytotoxicity against human HCT15 cells assessed as reduction in cell growth after 72 hrs by CCK8 assay; assay type: functional, cell-based; conditions: HCT-15, 72 h; outline: as §1
[6] = Cytotoxicity against human T47D cells assessed as reduction in cell growth after 72 hrs by CCK8 assay; assay type: functional, cell-based; outline: as §1
[7] = biological target: T1, DNA topoisomerase 2-alpha; assay: Poisoning activity at topoisomerase-2 alpha in human T47D cells assessed as induction of DNA damage by measuring comet formation at 5 to 10 uM after 24 hrs by SYBR Green staining based inverted fluorescence microscopic analysis; assay type: cell-based
Outline: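 Alkaline comet assay: T47D cells seeded in six-well plates, treated at ~70% confluence with 5 or 10 µM compound for 24 h, trypsinized, embedded in low-melting agarose. Lysis 30 min at 4 °C, alkaline unwinding (pH>13) 30 min, electrophoresis 20 min at 15 V, SYBR Green stain; imaged by inverted fluorescence microscopy, percent DNA in tail quantified.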

[8] = biological target: T1, DNA topoisomerase 2-alpha; assay: Inhibition of topoisomerase-2 alpha catalytic activity in human T47D cells assessed as increase in free topoisomerase-2 alpha level at 50 uM after 2 hrs by Western blot method; assay type: cell-based
Outline: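 T47D cells (2 x 10^5 per well) seeded overnight, treated 2 h at 37 °C with 50 µM compound or etoposide in serum-free RPMI. Harvested cells washed in PBS, lysed in 62.5 mM Tris-HCl pH 6.8, 1 mM EDTA, 2% SDS with sonication; cleared supernatant run on 10% SDS-PAGE and free topo IIα detected by Western blot.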

[9] = biological target: T1, DNA topoisomerase 2-alpha; assay: Inhibition of human topoisomerase-2 alpha at 100 uM using supercoiled pBR322 DNA as substrate after 30 mins by agarose gel electrophoresis method relative to control

inhibition [3] | inhibition [8] | inhibition [9] | Structure (SMILES) | IC50 [1] | Activity [2] | IC50 [4] | IC50 [5] | IC50 [6] | Activity [7]
45.6% |  |  | COc1cc([C@@H]2c3cc4c(cc3[C@@H](O[C@@H]3O[C@@H]5CO[C@@H](C)O[C@H]5[C@H](O)[C@H]3O)[C@H]3COC(=O)[C@H]23)OCO4)cc(OC)c1O [ETOPOSIDE] | 10 µM | Active | 1.29 µM | 1.06 µM | 2.8 µM | Active
20.4% | Active | 62.8% | CCCCNCC(O)COc1cc(OCCc2cccc(Cl)c2)c2c(=O)c3cccc(OC)c3oc2c1 (centres undefined) | 2.6 µM |  | 0.4 µM | 1.49 µM | 0.19 µM | 
